Measured values taken from ChEMBL document CHEMBL4706687, “Synthesis and Pharmacological Evaluation of Novel Non-nucleotide Purine Derivatives as P2X7 Antagonists for the Treatment of Neuroinflammation” (J Med Chem, 2021).
Activity calls are given as the source filed them. The rule behind the calls is not given here.

Experiments:
Format in all cases: cell-based
[1] = molecular target: T1, P2X purinoceptor 2 (Rattus norvegicus) (UniProt P49653); assay: Antagonist activity at rat P2X2 receptor expressed in Xenopus laevis oocytes assessed as reduction in ATP-induced channel currents at 100 uM by TEVC electrophysiology assay relative to control; settings: Oocyte
T1 sequence (whole entry): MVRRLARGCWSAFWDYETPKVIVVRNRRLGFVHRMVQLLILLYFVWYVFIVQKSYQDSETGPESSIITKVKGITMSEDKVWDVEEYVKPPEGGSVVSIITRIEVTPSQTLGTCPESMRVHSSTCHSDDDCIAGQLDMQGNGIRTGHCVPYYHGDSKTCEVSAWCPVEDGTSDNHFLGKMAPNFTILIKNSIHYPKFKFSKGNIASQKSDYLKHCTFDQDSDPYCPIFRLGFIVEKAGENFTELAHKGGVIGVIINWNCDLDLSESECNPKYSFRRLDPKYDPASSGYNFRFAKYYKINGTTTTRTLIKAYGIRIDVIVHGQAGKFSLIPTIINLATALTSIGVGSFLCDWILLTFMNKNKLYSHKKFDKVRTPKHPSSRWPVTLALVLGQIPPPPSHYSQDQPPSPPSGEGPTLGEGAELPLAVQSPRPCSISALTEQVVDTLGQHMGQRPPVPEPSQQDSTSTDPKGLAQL
Method in brief: (§1)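 Two-electrode voltage clamp at −70 mV in low divalent-cation solution, oocytes incubated 1–2 days at 16–18 °C after 50 nL cRNA injection: rP2X1 and rP2X4 at 0.5 mg/mL, rP2X2 0.1 mg/mL, rP2X7 25 μg/mL. ATP 10 μM for rP2X1 and rP2X2, 30 μM for rP2X4 and rP2X7. Compound applied 3 min without perfusion. Currents normalized to control; three oocytes from two frogs.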

[2] = molecular target: T2, P2X purinoceptor 4 (Rattus norvegicus) (UniProt P51577); assay: Antagonist activity at rat P2X4 receptor expressed in Xenopus laevis oocytes assessed as reduction in ATP-induced channel currents at 100 uM by TEVC electrophysiology assay relative to control; settings: Oocyte; method in brief: as §1
T2 sequence (whole entry): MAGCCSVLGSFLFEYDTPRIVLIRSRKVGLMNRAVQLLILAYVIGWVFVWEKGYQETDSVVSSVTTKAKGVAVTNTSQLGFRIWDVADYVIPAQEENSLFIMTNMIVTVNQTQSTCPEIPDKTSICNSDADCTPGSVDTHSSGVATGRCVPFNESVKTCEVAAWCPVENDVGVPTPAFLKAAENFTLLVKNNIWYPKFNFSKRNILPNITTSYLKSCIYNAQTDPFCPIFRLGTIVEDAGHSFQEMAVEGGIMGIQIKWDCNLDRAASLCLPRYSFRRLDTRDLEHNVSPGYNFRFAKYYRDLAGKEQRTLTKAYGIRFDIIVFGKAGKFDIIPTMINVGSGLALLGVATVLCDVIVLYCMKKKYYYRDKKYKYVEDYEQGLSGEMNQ

P2X purinoceptor 7 = molecular target: T3, P2X purinoceptor 7 (Homo sapiens, UniProt Q99572); assay: (§2) Antagonist activity at human P2X7 receptor expressed in HEK293 cells assessed as reduction in benzoyl-ATP-induced intracellular Ca2+ level by Fura-2 dye based fluorescence assay
T3 sequence (Q99572 whole entry): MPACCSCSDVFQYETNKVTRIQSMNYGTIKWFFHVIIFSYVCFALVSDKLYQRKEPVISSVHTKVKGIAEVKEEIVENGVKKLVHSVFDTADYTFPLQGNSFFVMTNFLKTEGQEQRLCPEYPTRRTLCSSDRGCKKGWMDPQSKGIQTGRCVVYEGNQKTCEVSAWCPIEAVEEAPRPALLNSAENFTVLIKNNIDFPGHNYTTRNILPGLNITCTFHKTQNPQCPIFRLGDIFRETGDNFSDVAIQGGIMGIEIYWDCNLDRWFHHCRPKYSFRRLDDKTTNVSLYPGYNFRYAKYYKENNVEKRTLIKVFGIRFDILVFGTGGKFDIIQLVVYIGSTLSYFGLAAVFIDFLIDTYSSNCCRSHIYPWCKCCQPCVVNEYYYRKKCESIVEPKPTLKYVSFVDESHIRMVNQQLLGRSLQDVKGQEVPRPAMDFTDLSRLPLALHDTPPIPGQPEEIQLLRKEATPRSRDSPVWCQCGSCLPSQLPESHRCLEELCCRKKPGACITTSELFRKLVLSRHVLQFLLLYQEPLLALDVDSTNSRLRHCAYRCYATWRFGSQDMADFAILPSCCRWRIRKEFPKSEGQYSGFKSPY
Method in brief: (§3)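 hP2X7-HEK293 cells 24–48 h after seeding, loaded with Fura-2-AM 8 μM for 1 h, then washed in Mg²⁺-free Tyrode (2 mM CaCl₂, pH 7.4) for 15–30 min with compound present. Excitation 340/380 nm, emission 520 nm. Basal recording, then BzATP injected (100 μM final). [Ca²⁺]c from Grynkiewicz equation. Blockade as percent of BzATP peak in Tyrode-only wells; triplicates.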

[3] = molecular target: T4, P2X purinoceptor 7 (Homo sapiens) (UniProt Q99572); assay: as §2; settings: filed as antagonist; method in brief: as §3
T4 sequence (whole entry): T3 sequence (Q99572 whole entry)

[4] = molecular target: T5, P2X purinoceptor 7 (Rattus norvegicus) (UniProt Q64663); assay: Antagonist activity at rat P2X7 receptor expressed in Xenopus laevis oocytes assessed as reduction in ATP-induced channel currents at 100 uM by TEVC electrophysiology assay relative to control; settings: Oocyte, filed as antagonist; method in brief: as §1
T5 sequence (whole entry): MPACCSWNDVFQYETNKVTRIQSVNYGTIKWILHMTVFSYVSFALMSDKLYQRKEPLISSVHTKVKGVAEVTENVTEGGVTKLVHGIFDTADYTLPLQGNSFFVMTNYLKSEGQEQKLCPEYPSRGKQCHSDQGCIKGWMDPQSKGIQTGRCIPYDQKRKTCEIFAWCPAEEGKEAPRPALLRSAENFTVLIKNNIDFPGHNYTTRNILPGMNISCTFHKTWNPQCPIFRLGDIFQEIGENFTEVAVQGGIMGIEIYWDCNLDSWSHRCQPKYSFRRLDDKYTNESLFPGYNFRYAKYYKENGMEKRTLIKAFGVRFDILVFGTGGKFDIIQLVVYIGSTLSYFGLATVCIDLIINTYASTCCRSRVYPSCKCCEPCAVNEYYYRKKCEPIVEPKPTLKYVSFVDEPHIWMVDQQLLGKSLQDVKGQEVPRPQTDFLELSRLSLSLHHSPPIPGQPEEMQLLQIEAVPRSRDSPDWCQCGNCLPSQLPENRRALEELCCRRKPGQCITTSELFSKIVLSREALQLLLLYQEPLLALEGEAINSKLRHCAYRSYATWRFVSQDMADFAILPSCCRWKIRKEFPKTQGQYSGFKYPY

inhibition [1]: inactive
inhibition [2]: inactive
IC50 (P2X purinoceptor 7): 13.7 µM
inhibition [3]: Dose-dependent effect
inhibition [4]: Active
SMILES: O=C(Cn1cnc2c(Cl)ncnc21)c1ccc(Cl)cc1Cl
